In PMC3059864 (Clinics, 2011):

Legend:
[1] = Biodistribution by pretargeting system in Nude mice bearing PC‐3 tumor cells; parameters: species or system Nude mice (Balb/c); conditions: mouse, in vivo, iv, 50 ul of the mixture
PC‐3 tumor xenografts = assay: Scintigraphic imaging of tumor‐bearing mice; assay type: in vivo, Nude mice (Balb/c); conditions: tumor‐bearing Nude mice
Method in brief: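 PC-3 xenograft-bearing nude mice were pretargeted with the SA:B-MORF:biotinylated BBN analogue mixture (1:1:2) for 7 or 15 h, then given 99mTc-MAG3-cMORF intravenously. Anaesthetised mice, lying horizontally, were imaged on a gamma camera with a low-energy high-resolution collimator. Acquisition used a 20% energy window at 140 keV for 180 s. Tumour region-of-interest uptake was expressed as a percentage.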

Compound: CSCC[C@H](NC(=O)[C@H](CC(C)C)NC(=O)[C@H](Cc1c[nH]cn1)NC(=O)CNC(=O)[C@@H](NC(=O)[C@H](C)NC(=O)[C@H](Cc1c[nH]c2ccccc12)NC(=O)[C@H](CCC(N)=O)NC(=O)CCOCCOCCOCCOCCOCCOCCOCCOCCOCCOCCOCCOCCNC(=O)CCCC[C@@H]1SC[C@@H]2NC(=O)N[C@@H]21)C(C)C)C(N)=O [B‐PEG‐BBN, Biotin‐dPEG‐Gln‐Trp‐Ala‐Val‐Gly‐His‐Leu‐Met‐NH2]
- tissue to tissue ratio [1]: 2.45
- ROI (region of interest) in scintigraphic images (PC‐3 tumor xenografts; 7 h): 1.47%
- ROI (region of interest) in scintigraphic images (PC‐3 tumor xenografts; 15 h): 1.22%
